A word on the inhibition: it is the relative decrease from the control value, in per cent.

Consider one compound from ChEMBL document CHEMBL4819027, “Design, synthesis and biological evaluation of novel 2-(4-(1H-indazol-6-yl)-1H-pyrazol-1-yl)acetamide derivatives as potent VEGFR-2 inhibitors” (Eur J Med Chem, 2021).

The target of assay [1] is Vascular endothelial growth factor receptor 2 (Homo sapiens, UniProt P35968). The assay can be described thus: Inhibition of VEGFR2-mediated angiogenesis in HUVEC cells assessed as reduction of phosphorylation of VEGFR-2 after 24 hrs by Westernblot analysis relative to control. Type of assay: cell-based. To be noted: dose 1-10 µM. In short, it runs like this: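 HUVECs seeded at 1.0×10^6 cells/dish in ECM with 1% ECGS, 10% FBS; treated 24 h with test compound (1, 5, 10 µM), 0.1% DMSO vehicle or 10 µM sorafenib. Lysed in RIPA with PMSF and phosphatase inhibitor; 8–12% SDS-PAGE, nitrocellulose, milk block, CST primaries overnight 4 °C, HRP secondaries, ECL; p-VEGFR-2 (Tyr1175) densitometry; at least triplicate.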

Assay [2] relates to HGC-27. The experiment in a line: Antimigratory activity against human HGC-27 cells assessed as number of migration cells at 1 uM measured after 24 hrs by transwell migration assay (reference value: 320). Type of assay: functional.
Another assay deals with HUVEC. The assay can be described thus: Antiangiogenic activity against HUVEC cells assessed as reduction in VEGF-induced tube length at 1 to 10 uM incubated for 12 hrs by matrigel-based assay. Type of assay: functional, cell-based. To be noted: Homo sapiens, dose 1-10 µM. In short, it runs like this:
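HUVECs at 4 × 10⁵ cells/mL seeded on Matrigel that had been polymerized 1 h at 37 °C. Cells were stimulated with 20 ng/mL VEGF and treated with compound (1, 2.5, 5 and 10 μM) or 0.1% DMSO vehicle for 12 h at 37 °C. Tubes were imaged by inverted microscopy. Tube length, surface area and branch points were quantified as pixel area.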

Assay [3] has as its system HGC-27. The assay can be described thus: Induction of apoptosis in human HGC-27 cells assessed as up regulation of Bax protein expression at measured after 24 hrs by Western blot analysis. To be noted: dose 0.1-1 µM. Type of assay: functional, cell-based. In short, it runs like this: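 HGC-27 cells (1.0 × 10⁶ per 60 mm dish) were treated 24 h with 0.1% DMSO or compound (0.1, 0.5, 1 μM). Cells were lysed in RIPA with PMSF and phosphatase inhibitor, and protein measured by BCA. Lysates were run on 8–12% SDS-PAGE, transferred to nitrocellulose and probed with primary antibodies overnight at 4 °C, then HRP secondary. Bands were detected by ECL and densitometry; at least triplicate.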
(In general: Immunoblotting shows a protein as a band on a membrane.)

The test system of assay [4] is HGC-27. The assay can be described thus: Induction of apoptosis in human HGC-27 cells assessed as necrotic cells level at 0.5 uM incubated for 24 hrs by propidium iode and annexin V-FITC staining based flow cytometry (reference value: 1.64%). Type of assay: functional. Summed up:
(§1)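 HGC-27 cells (1.0 × 10⁶ per 60 mm dish) were treated 24 h with 0.1% DMSO or compound (0.1, 0.5, 1 μM). Cells were stained with Annexin V-FITC in HEPES/NaCl/CaCl₂ binding buffer (pH 7.4) for 15 min at room temperature, then with PI for 10 min. About 10 000 events were acquired by flow cytometry to give viable, early apoptotic, late apoptotic and necrotic fractions.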
(In general: A flow cytometer gives signals particle by particle.)

Assay [5] has as its system HGC-27. The experiment in a line: Induction of apoptosis in human HGC-27 cells assessed as total apoptotic cells level at 0.5 uM incubated for 24 hrs by propidium iode and annexin V-FITC staining based flow cytometry. Type of assay: functional. Summed up: as §1
Assay [6] relates to HGC-27. The experiment in a line: Induction of apoptosis in human HGC-27 cells assessed as viable cells level at 1 uM incubated for 24 hrs by propidium iode and annexin V-FITC staining based flow cytometry (reference value: 96.0%). Type of assay: functional. Summed up: as §1
For assay [7], the system named is HGC-27. The assay can be described thus: Inhibition of colony formation in human HGC-27 cells after 12 days by crystal violet staining based assay. It is filed as functional, cell-based. To be noted: dose 0.1-1 µM, time 12.0 day. Summed up:
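HGC-27 cells (500/well, 6-well plates) attached 24 h at 37 °C, then kept 12 days in medium with compound (0.1, 0.5, 1 µM), 0.1% DMSO vehicle or 5 µM sorafenib. Washed with cold PBS, methanol-fixed, stained 0.1% crystal violet 30 min; colonies >50 cells photographed and counted.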

The test system of assay [8] is HGC-27. The assay can be described thus: Induction of apoptosis in human HGC-27 cells assessed as viable cells level at 0.5 uM incubated for 24 hrs by propidium iode and annexin V-FITC staining based flow cytometry (reference value: 96.0%). It is filed as functional. Summed up: as §1
Assay [9] concerns HGC-27. The experiment in a line: Antimigratory activity against human HGC-27 cells assessed as number of migration cells at 0.1 uM measured after 24 hrs by transwell migration assay (reference value: 320). It is filed as functional.
Assay [10] deals with HGC-27. The experiment in a line: Antimigratory activity against human HGC-27 cells assessed as relative closure of scratches at 0.5 uM measured after 24 hrs by scratch wound healing assay relative to control. Type of assay: functional. In short, it runs like this: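 HGC-27 monolayers at 80–90% confluence were serum-starved 12 h, then scratched to give 1 mm lanes. After a PBS wash, cells received complete medium with or without compound (0.1, 0.5, 1 μM). Wounds were imaged at 0, 6 and 24 h. Relative scratch closure was quantified against untreated control; mean ± SD of three experiments.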

In assay [11] the test system is HGC-27. The assay can be described thus: Inhibition of cell migration at human HGC-27 cells measured up to 24 hrs by microscopic based wound healing assay. It is filed as functional. To be noted: dose 0.1-1 µM, time hrs <=24. Summed up:
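HGC-27 grown to 80–90% confluence in 6-well plates, serum-starved 12 h, scratched with 200 µL tip (~1 mm lane). Washed, then given complete medium alone or with compound (0.1, 0.5, 1 µM) or sorafenib positive control. Imaged by inverted microscope at 0, 6 and 24 h; relative scratch closure quantified; mean ± SD, three independent experiments.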

Calls of active or inactive are those of the source. The calls are words filed in the database; no cut-off is given here.

Vascular endothelial growth factor receptor 2, sequence (P35968 whole entry): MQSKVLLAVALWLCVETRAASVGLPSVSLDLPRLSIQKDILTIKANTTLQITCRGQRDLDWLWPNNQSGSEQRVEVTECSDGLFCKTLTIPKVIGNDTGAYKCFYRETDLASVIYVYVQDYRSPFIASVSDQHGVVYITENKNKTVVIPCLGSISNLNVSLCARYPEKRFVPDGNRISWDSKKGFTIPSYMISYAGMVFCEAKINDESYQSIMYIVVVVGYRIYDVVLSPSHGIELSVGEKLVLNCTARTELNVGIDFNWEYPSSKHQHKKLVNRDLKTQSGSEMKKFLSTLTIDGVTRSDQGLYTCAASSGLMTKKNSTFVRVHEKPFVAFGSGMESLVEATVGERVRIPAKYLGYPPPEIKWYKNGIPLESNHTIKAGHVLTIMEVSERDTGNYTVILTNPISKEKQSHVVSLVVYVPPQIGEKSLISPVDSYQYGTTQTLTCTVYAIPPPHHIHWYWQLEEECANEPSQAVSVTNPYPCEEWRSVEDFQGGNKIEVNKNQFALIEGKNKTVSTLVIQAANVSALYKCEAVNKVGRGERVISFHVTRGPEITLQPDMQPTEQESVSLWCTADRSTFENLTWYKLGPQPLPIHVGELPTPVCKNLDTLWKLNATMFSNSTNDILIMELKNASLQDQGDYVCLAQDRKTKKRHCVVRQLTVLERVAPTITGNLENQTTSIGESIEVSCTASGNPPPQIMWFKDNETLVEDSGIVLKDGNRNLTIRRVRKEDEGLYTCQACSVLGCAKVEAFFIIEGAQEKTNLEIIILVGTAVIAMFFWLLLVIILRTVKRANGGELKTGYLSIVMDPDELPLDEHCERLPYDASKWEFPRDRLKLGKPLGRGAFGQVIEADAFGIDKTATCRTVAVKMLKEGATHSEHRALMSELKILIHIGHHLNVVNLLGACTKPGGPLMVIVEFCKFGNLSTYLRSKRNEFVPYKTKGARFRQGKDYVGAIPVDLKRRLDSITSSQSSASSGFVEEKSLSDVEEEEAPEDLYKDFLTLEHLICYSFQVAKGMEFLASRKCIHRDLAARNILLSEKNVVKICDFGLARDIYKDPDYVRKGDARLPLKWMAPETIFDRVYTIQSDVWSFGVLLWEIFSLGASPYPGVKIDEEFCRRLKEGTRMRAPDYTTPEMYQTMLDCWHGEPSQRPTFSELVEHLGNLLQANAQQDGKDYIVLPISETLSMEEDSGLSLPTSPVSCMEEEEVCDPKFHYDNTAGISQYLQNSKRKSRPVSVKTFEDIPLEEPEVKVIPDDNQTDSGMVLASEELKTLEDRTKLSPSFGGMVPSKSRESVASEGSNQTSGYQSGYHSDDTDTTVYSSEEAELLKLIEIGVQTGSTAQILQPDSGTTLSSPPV

For `CC(=O)Nc1n[nH]c2cc(-c3cnn(CC(=O)Nc4ccc(C)c(C(F)(F)F)c4)c3)ccc12`, the inhibition result (in [1]; in the assay with HGC-27 [7]; in the assay with HGC-27 [11]) was “Dose-Dependent Effect” in each case. Besides, the Activity was 22 in the assay with HGC-27 [2]; “Dose-Dependent Effect” in the assay with HGC-27 [3]; 10.8% with HGC-27 [4]; 19.55% in the assay on HGC-27 [5]; 61.6% in the assay with HGC-27 [6]; 69.7% in the assay with HGC-27 [8]. The Activity with HGC-27 [9] was found to be 212. The outcome with HUVEC was Active. The inhibition at 0.5 µM in the assay on HGC-27 [10] came to 28%.
